Experimental findings from ChEMBL document CHEMBL4354861, “Re-Evaluating the Mechanism of Action of α,β-Unsaturated Carbonyl DUB Inhibitors b-AP15 and VLX1570: A Paradigmatic Example of Unspecific Protein Cross-linking with Michael Acceptor Motif-Containing Drugs” (J Med Chem, 2020) are described below.

SMILES strings stand for the structures. Activity calls are given as the source filed them. The calls are words filed in the database; no cut-off is given here.

Assay [1] addresses Ubiquitin carboxyl-terminal hydrolase 7 (Homo sapiens) (UniProt Q93009). In words: Inhibition of N-terminal His6-tagged full length recombinant human USP7 assessed as reduction in cleavage of luminescent substrate Ub-AML at 100 uM. Summed up:
(§1)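 Purified recombinant DUBs assayed with Ub-AML as luminescent substrate, using the Glo reagent protocol and read on a microplate luminometer.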

The target of assay [2] is Ubiquitin carboxyl-terminal hydrolase 14 (Homo sapiens) (UniProt P54578). As to the kind of experiment: Inhibition of USP14 in intact human HeLa cells assessed as induction of formation of high molecular weight complexes with USP14 at 10 uM in presence of glutathione incubated for 2 hrs by immunoblot analysis. Type of assay: cell-based. Summed up: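 Intact HeLa cells (DMEM, 10% FBS, about 80% confluent) treated 2 h with vehicle or 10 μM compound, with or without 10 mM DTT or 10 mM GSH. Cells washed in cold PBS and lysed in RIPA with protease and phosphatase inhibitors. High-MW species detected by SDS-PAGE immunoblot; shorter exposures served as loading control.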

The target is the same in assay [3]. As to the kind of experiment: Inhibition of USP14 in human HeLa crude cell extracts assessed as induction of formation of high molecular weight complexes with USP14 at 10 uM incubated for 2 hrs in presence of glutathione by immunoblot analysis. Type of assay: cell-free.
Assay [4] has as its system HCT-116. In words: Cytotoxicity in human HCT116 cells assessed as reduction in cell viability incubated for 72 hrs Cell-titer Glo reagent based assay. Type of assay: functional. Summed up:
(§2)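 Tumor lines grown at 37 °C, 5% CO2 with 10% FBS (DMEM for HeLa and SiHa; RPMI for HCT116) and exposed to compound for 72 h. Viability read by CellTiter Glo luminescence; IC50 derived from n=6.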

The test system of assay [5] is SiHa. As to the kind of experiment: Cytotoxicity in human SiHa cells assessed as reduction in cell viability incubated for 72 hrs Cell-titer Glo reagent based assay. It counts as functional. The method, boiled down:
as §2

Assay [6] is filed under the species Homo sapiens. In words: Inhibition of purified 19S proteasome (unknown origin) assessed as reduction in cleavage of luminescent substrate Ub-AML at 100 uM.
Assay [7] has as its system HeLa. As to the kind of experiment: Inhibition of deubiquitinase in human HeLa cell extracts assessed as decrease in global DUB activity at 50 uM using luminescent substrate Ub-AML. It counts as cell-free. The method, boiled down:
(§3)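 HeLa crude extracts used as the DUB source, prepared as for the ABP assays. Global DUB activity read by luminescence with Ub-AML substrate, using the Glo reagent protocol.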

Assay [8] addresses Ubiquitin carboxyl-terminal hydrolase 14 (Homo sapiens) (UniProt P54578). In words: Inhibition of USP14 in human HeLa crude cell extracts assessed as induction of formation of high molecular weight complexes with USP14 at 10 uM incubated for 2 hrs in presence of dithiothreitol by immunoblot analysis. It counts as cell-free.
Assay [9] deals with Ubiquitin carboxyl-terminal hydrolase isozyme L3 (Homo sapiens) (UniProt P15374). As to the kind of experiment: Inhibition of human recombinant UCHL3 assessed as reduction in cleavage of luminescent substrate Ub-AML at 100 uM. The method, boiled down:
as §1

Assay [10] deals with HeLa. In words: Inhibition of deubiquitinase in human HeLa cell extracts assessed as decrease in global DUB activity at 10 uM using luminescent substrate Ub-AML. Type of assay: cell-free. The method, boiled down: as §3
Assay [11] concerns the target T1, Ubiquitin carboxyl-terminal hydrolase 28 (Homo sapiens) (UniProt Q96RU2).
T1 sequence (whole entry): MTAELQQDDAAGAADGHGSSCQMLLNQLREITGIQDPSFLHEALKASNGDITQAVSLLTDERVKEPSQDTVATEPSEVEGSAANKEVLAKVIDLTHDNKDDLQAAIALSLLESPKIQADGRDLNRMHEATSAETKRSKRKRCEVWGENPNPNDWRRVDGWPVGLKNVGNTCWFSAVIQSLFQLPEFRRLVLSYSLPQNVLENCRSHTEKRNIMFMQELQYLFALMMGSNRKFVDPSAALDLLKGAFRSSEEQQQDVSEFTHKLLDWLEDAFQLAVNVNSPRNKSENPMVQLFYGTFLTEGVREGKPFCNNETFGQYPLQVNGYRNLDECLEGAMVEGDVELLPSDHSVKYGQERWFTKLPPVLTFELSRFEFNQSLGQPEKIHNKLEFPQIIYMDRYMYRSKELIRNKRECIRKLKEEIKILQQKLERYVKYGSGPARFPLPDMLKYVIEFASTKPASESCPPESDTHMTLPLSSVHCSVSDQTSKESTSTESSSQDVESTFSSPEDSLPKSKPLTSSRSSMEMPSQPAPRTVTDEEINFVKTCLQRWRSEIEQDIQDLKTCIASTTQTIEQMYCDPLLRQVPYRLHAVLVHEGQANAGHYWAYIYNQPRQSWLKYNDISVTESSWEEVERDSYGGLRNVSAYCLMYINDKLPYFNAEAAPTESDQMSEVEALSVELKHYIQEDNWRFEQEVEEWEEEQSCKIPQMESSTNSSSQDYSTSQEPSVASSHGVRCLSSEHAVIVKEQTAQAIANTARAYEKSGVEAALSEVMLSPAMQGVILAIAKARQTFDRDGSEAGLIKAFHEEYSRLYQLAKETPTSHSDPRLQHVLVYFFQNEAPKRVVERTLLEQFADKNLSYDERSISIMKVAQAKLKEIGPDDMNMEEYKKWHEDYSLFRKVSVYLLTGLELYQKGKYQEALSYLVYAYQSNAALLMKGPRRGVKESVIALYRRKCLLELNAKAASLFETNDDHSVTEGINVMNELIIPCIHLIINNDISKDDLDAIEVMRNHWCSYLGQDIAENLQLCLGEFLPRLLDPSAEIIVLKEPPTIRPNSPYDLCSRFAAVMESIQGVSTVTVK
In words: Inhibition of USP28 in human HeLa cell extracts assessed as inhibition of HA-Ub-C2Br probe labeling at 1 to 100 uM incubated for 30 mins by immunoblot analysis. It counts as cell-free.

For assay [12], the system named is HeLa. In words: Inhibition of deubiquitinase in human HeLa cell extracts assessed as induction of accumulation of high molecular weight ubiquitylated proteins at 10 uM incubated for 2 hrs in presence of DTT by immunoblot analysis. It counts as cell-free.
The target of assay [13] is Ataxin-3 (Homo sapiens) (UniProt P54252). As to the kind of experiment: Inhibition of human recombinant Ataxin-3 assessed as reduction in cleavage of luminescent substrate Ub-AML at 100 uM. Summed up:
as §1

Assay [14] concerns the target Ubiquitin carboxyl-terminal hydrolase BAP1 (Homo sapiens) (UniProt Q92560). In words: Inhibition of His6-tagged recombinant human BAP1 assessed as reduction in cleavage of luminescent substrate Ub-AML at 100 uM. Summed up: as §1
Assay [15] has as its system HeLa. As to the kind of experiment: Cytotoxicity in human HeLa cells assessed as reduction in cell viability incubated for 72 hrs Cell-titer Glo reagent based assay. Type of assay: functional. Summed up:
as §2

Ubiquitin carboxyl-terminal hydrolase 14 (Homo sapiens), sequence (P54578 whole entry): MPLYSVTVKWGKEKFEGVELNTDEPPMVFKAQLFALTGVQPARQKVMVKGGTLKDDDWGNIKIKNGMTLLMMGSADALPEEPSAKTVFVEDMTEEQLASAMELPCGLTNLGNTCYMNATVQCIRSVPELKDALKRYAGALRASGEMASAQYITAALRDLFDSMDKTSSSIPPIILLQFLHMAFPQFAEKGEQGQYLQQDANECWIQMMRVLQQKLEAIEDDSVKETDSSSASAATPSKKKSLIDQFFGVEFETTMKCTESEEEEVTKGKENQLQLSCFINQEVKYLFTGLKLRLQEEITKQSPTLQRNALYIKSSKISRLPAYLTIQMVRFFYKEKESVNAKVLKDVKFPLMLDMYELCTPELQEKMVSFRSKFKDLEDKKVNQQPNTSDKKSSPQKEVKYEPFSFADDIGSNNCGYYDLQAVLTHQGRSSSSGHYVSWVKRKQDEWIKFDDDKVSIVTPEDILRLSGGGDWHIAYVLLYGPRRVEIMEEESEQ
Ubiquitin carboxyl-terminal hydrolase BAP1 (Homo sapiens), sequence (Q92560 whole entry): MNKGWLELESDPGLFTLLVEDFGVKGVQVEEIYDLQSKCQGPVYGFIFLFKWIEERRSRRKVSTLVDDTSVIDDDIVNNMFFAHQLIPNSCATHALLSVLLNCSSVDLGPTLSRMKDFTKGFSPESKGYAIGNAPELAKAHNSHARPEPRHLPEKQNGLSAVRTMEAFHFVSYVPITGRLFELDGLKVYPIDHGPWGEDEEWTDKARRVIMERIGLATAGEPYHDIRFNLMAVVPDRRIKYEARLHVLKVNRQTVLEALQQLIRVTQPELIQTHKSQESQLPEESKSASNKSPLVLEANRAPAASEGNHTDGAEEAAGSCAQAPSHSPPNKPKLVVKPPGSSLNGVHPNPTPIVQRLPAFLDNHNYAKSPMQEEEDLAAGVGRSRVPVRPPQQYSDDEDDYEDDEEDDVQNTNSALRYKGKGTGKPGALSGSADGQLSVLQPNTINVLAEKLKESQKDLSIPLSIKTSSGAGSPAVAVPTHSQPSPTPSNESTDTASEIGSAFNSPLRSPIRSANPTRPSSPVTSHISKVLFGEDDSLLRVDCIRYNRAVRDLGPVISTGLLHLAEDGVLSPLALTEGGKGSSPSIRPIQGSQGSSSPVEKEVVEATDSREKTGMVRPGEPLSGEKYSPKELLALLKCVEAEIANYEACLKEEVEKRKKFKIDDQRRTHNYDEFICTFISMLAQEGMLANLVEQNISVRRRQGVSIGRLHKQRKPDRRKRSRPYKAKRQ
Ubiquitin carboxyl-terminal hydrolase isozyme L3 (Homo sapiens), sequence (P15374 whole entry): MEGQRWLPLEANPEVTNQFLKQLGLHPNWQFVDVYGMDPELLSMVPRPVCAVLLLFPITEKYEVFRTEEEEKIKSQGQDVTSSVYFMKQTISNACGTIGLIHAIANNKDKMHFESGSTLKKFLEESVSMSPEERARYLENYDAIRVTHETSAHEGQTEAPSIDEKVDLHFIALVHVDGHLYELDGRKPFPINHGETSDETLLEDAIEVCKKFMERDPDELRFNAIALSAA
Ubiquitin carboxyl-terminal hydrolase 7 (Homo sapiens), sequence (Q93009 whole entry, looked up): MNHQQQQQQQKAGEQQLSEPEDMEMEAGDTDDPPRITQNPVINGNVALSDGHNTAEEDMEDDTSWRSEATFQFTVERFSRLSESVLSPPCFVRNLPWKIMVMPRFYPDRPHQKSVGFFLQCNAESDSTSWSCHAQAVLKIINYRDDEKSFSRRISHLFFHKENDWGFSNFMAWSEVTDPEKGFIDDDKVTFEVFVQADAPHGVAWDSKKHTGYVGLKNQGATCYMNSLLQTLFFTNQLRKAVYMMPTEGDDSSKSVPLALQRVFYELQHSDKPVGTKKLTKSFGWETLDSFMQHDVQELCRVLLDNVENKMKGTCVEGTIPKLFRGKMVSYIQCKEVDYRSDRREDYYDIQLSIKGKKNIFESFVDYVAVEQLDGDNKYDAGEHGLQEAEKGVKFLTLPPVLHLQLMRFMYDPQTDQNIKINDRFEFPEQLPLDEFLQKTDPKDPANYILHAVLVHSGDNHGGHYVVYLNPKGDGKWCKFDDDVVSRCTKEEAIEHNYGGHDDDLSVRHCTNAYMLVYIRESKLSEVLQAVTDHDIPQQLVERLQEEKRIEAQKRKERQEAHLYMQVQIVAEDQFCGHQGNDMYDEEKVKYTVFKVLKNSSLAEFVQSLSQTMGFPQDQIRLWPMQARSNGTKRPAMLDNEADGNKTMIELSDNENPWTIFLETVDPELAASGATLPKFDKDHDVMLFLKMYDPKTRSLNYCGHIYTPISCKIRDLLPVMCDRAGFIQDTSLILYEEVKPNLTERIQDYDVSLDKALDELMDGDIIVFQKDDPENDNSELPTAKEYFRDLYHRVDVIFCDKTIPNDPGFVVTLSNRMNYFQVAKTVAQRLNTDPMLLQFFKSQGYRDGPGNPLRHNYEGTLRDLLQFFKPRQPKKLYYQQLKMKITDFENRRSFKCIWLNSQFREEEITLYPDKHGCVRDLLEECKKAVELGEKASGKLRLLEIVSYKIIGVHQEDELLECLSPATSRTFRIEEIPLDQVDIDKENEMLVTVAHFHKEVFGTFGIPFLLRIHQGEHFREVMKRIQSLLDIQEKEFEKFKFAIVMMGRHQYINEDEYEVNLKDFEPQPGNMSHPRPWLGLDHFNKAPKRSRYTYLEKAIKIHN
Ataxin-3 (Homo sapiens), sequence (P54252 whole entry): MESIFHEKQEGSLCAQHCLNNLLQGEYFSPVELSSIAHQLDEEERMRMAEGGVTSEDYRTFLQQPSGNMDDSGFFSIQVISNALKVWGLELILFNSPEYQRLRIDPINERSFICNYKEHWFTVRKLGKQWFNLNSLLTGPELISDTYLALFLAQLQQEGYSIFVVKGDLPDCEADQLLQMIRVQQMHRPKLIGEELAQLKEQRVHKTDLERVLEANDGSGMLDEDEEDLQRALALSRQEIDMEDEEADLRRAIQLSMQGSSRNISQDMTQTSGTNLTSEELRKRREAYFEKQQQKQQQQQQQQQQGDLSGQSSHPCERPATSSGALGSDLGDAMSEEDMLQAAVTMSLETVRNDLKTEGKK

With `C=CC(=O)N1C/C(=C\c2ccc([N+](=O)[O-])cc2)C(=O)/C(=C/c2ccc([N+](=O)[O-])cc2)C1`, the inhibition entry in assay [1], in [6], in assay [7], in assay [9], in [10] and in assay [11] was “Active” in each case. The inhibition entry in assay [13] and in assay [14] was “Active” in each case. The inhibition entry in assay [2], in assay [3], in [8] and in assay [12] was “inactive” each time. Moreover, the outcome in assay [4], in assay [5] and in assay [15] was Active.
